# Columns and labels:
# Conditions in all cases: stereoisomer not certain
# [1] = biological target: T1, UniProt Q8VGU3
# T1 sequence (whole entry): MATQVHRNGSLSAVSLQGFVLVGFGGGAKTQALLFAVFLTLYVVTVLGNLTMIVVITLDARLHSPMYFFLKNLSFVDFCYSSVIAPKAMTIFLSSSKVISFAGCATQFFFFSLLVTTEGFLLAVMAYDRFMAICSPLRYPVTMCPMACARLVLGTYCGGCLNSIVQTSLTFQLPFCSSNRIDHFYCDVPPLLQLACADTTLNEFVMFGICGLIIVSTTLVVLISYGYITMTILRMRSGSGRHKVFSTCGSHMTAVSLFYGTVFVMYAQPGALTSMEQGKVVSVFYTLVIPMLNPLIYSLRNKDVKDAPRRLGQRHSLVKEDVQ
# How it was run: (§1)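 Each receptor–molecule pair is labelled responsive or non-responsive (inactive) according to whether the original authors judged the measured signal statistically different from baseline. The data were taken from the main text and supplementary material of published papers and checked for typos and inconsistencies. Assay methods differed by source, with transient luciferase assays in mammalian cell lines being common.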
# [2] = biological target: T2, UniProt Q8VGV7
# T2 sequence (whole entry): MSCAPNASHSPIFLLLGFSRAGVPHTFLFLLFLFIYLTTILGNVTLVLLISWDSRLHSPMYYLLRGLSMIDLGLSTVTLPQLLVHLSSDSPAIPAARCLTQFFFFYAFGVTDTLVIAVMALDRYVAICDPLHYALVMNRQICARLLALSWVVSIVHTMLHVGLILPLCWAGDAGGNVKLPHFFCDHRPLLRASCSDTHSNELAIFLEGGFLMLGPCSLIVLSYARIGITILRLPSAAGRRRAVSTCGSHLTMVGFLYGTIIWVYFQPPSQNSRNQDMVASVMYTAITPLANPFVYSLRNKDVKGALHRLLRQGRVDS
# How it was run: as §1
# [3] = biological target: T3, UniProt Q8VGX3
# T3 sequence (whole entry): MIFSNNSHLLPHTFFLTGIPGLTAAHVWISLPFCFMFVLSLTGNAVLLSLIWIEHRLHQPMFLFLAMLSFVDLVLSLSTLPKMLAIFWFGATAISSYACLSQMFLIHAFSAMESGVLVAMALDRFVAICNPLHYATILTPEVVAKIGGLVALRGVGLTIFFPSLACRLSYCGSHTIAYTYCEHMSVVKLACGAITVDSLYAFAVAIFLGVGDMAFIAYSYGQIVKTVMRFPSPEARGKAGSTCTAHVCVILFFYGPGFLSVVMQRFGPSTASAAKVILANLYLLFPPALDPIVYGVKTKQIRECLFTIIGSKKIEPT
# How it was run: as §1
# [4] = biological target: T4, UniProt Q8VGX5
# T4 sequence (whole entry): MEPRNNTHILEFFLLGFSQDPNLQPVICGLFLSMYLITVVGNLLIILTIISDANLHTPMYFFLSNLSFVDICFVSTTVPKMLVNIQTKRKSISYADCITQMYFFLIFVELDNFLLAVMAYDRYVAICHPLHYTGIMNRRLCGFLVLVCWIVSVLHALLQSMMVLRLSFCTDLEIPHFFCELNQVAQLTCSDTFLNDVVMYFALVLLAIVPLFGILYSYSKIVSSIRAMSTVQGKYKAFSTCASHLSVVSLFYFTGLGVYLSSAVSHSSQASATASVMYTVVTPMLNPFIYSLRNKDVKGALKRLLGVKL
# How it was run: as §1
# [5] = biological target: T5, UniProt Q8VGM2
# T5 sequence (whole entry): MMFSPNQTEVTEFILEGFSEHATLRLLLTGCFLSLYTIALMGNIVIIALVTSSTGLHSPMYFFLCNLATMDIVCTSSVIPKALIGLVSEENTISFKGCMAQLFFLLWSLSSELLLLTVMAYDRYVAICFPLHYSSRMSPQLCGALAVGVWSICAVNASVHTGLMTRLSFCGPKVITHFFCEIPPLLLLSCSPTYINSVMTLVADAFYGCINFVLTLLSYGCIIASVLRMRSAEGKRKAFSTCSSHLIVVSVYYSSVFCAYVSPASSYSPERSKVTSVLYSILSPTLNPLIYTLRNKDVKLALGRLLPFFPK
# How it was run: as §1
# [6] = biological target: T6, UniProt Q8VGP6
# T6 sequence (whole entry): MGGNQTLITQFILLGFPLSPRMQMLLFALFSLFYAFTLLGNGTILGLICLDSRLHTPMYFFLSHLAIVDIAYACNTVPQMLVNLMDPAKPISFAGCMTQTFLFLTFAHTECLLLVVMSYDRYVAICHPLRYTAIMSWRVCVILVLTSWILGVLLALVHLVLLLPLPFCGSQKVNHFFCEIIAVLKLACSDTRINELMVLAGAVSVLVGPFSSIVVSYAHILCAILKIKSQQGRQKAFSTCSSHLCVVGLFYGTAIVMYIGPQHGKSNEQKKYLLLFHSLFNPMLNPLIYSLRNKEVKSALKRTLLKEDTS
# How it was run: as §1
# [7] = biological target: T7, UniProt Q8VGQ3
# T7 sequence (whole entry): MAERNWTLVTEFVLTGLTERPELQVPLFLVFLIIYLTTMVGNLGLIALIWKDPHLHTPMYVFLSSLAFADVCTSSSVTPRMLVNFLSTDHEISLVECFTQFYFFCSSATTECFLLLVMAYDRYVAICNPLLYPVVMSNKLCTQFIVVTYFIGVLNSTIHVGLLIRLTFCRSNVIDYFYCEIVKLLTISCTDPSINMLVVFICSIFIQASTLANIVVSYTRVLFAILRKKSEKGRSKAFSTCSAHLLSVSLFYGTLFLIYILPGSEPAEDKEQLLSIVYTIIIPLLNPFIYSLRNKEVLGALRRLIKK
# How it was run: as §1
# [8] = biological target: T8, UniProt Q8VGT4
# T8 sequence (whole entry): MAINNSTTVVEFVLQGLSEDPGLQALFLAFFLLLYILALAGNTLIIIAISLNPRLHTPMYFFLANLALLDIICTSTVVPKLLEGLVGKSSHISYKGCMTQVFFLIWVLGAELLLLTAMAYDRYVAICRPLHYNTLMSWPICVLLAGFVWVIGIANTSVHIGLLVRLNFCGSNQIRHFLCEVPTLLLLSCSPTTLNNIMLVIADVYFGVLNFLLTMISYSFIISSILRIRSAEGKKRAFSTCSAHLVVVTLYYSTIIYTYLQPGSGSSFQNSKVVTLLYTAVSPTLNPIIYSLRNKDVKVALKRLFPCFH
# How it was run: as §1
# [9] = biological target: T9, UniProt Q8VGV1
# T9 sequence (whole entry): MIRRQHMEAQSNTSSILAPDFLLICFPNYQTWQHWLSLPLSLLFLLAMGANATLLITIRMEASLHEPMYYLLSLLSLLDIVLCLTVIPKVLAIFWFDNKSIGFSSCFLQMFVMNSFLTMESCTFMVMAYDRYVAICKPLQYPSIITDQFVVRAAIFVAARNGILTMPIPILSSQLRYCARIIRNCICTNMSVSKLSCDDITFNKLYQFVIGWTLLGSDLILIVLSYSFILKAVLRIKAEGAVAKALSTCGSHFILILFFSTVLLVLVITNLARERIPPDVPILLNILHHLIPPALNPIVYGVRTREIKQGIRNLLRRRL
# How it was run: as §1
# [10] = biological target: T10, UniProt Q8VGW5
# T10 sequence (whole entry): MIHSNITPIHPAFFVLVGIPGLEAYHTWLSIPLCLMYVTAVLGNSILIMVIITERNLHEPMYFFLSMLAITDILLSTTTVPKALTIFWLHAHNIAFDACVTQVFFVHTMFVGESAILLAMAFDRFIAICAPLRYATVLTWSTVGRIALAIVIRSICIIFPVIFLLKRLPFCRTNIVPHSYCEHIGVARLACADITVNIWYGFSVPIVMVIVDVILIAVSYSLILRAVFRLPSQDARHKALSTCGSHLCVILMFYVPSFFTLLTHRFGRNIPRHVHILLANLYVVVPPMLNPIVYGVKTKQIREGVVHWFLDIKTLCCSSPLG
# How it was run: as §1
# 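Note: active if original authors judged signal statistically different from baseline.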
structure (smiles),measurement,setting,value
CCC=CCCCCC=O,odorant receptor agonist call,[1],inactive
same,odorant receptor agonist call,[2],inactive
same,odorant receptor agonist call,[3],inactive
same,odorant receptor agonist call,[4],inactive
O=C1CCOc2ccccc21,odorant receptor agonist call,[5],inactive
same,odorant receptor agonist call,[6],inactive
same,odorant receptor agonist call,[7],inactive
same,odorant receptor agonist call,[8],inactive
same,odorant receptor agonist call,[1],inactive
same,odorant receptor agonist call,[9],inactive
same,odorant receptor agonist call,[2],inactive
same,odorant receptor agonist call,[3],inactive
same,odorant receptor agonist call,[4],active
Cc1ccc(OC(=O)C(C)C)cc1,odorant receptor agonist call,[1],inactive
same,odorant receptor agonist call,[2],inactive
same,odorant receptor agonist call,[3],inactive
same,odorant receptor agonist call,[4],inactive
CCCCC=O,odorant receptor agonist call,[1],inactive
same,odorant receptor agonist call,[2],inactive
same,odorant receptor agonist call,[10],active
same,odorant receptor agonist call,[3],inactive
same,odorant receptor agonist call,[4],inactive
O=C([O-])CCCCCCC(=O)[O-].[H+].[H+],odorant receptor agonist call,[1],inactive
same,odorant receptor agonist call,[2],inactive
same,odorant receptor agonist call,[3],inactive
same,odorant receptor agonist call,[4],inactive
CC(C)CS,odorant receptor agonist call,[1],inactive
same,odorant receptor agonist call,[2],inactive
same,odorant receptor agonist call,[3],inactive
same,odorant receptor agonist call,[4],inactive
CCCCCCC(=O)[O-].[H+],odorant receptor agonist call,[5],inactive
same,odorant receptor agonist call,[6],inactive
same,odorant receptor agonist call,[7],inactive
same,odorant receptor agonist call,[8],inactive
same,odorant receptor agonist call,[9],inactive
same,odorant receptor agonist call,[10],inactive
same,odorant receptor agonist call,[4],inactive
O=c1ccc2ccccc2o1,odorant receptor agonist call,[5],inactive
same,odorant receptor agonist call,[6],inactive
same,odorant receptor agonist call,[7],inactive
same,odorant receptor agonist call,[8],inactive
same,odorant receptor agonist call,[9],inactive
same,odorant receptor agonist call,[4],active
O=C(OCc1ccccc1)c1ccccc1O,odorant receptor agonist call,[1],inactive
same,odorant receptor agonist call,[2],inactive
same,odorant receptor agonist call,[3],inactive
same,odorant receptor agonist call,[4],inactive
C=C(C)C1CCC2(C)OC2C1 (configuration not stated),odorant receptor agonist call,[1],inactive
same,odorant receptor agonist call,[2],inactive
same,odorant receptor agonist call,[3],inactive
same,odorant receptor agonist call,[4],inactive
CCC=CCCC=CC=O,odorant receptor agonist call,[1],inactive
same,odorant receptor agonist call,[2],inactive
same,odorant receptor agonist call,[3],inactive
same,odorant receptor agonist call,[4],inactive
CCCCCCC(C=O)=Cc1ccccc1,odorant receptor agonist call,[1],inactive
same,odorant receptor agonist call,[2],inactive
same,odorant receptor agonist call,[3],inactive
same,odorant receptor agonist call,[4],inactive
CCSSCC,odorant receptor agonist call,[1],inactive
same,odorant receptor agonist call,[2],inactive
same,odorant receptor agonist call,[3],inactive
same,odorant receptor agonist call,[4],inactive
CCCCCC(=Cc1ccccc1)C(OC)OC,odorant receptor agonist call,[1],inactive
same,odorant receptor agonist call,[2],inactive
same,odorant receptor agonist call,[3],inactive
same,odorant receptor agonist call,[4],inactive
C=C(CC)CCCC(C)(C)O,odorant receptor agonist call,[1],inactive
same,odorant receptor agonist call,[2],inactive
same,odorant receptor agonist call,[3],inactive
same,odorant receptor agonist call,[4],inactive
CCCC(C)C(=O)OCC (configuration not stated),odorant receptor agonist call,[1],inactive
same,odorant receptor agonist call,[2],inactive
same,odorant receptor agonist call,[3],inactive
same,odorant receptor agonist call,[4],inactive
C=CC(=C)CCC=C(C)CCC=C(C)C,odorant receptor agonist call,[1],inactive
same,odorant receptor agonist call,[2],inactive
same,odorant receptor agonist call,[3],inactive
same,odorant receptor agonist call,[4],inactive
C=C1C2CCC(C2)C1(C)C (configuration not stated),odorant receptor agonist call,[1],inactive
same,odorant receptor agonist call,[2],inactive
same,odorant receptor agonist call,[3],inactive
same,odorant receptor agonist call,[4],inactive
CCc1ccc(O)cc1,odorant receptor agonist call,[1],inactive
same,odorant receptor agonist call,[2],inactive
same,odorant receptor agonist call,[3],inactive
same,odorant receptor agonist call,[4],inactive
